Reference: ChEMBL document CHEMBL4311947, “Discovery of Novel Naphthylphenylketone and Naphthylphenylamine Derivatives as Cell Division Cycle 25B (CDC25B) Phosphatase Inhibitors: Design, Synthesis, Inhibition Mechanism, and in Vitro Efficacy against Melanoma Cell Lines” (J Med Chem, 2019)
pKi: −log10 of the molar value. Active and inactive are the calls of the source. No cut-off for these calls is given here.

Experiments:
[1] = target: T1, M-phase inducer phosphatase 2 (Homo sapiens) (UniProt P30305); assay: Inhibition of N-terminal His6-tagged human CDC25B (377 to 550 residues) expressed in Escherichia coli BL21(DE3) cells at 4 uM by spectrofluorimetric analysis
T1 sequence (whole entry): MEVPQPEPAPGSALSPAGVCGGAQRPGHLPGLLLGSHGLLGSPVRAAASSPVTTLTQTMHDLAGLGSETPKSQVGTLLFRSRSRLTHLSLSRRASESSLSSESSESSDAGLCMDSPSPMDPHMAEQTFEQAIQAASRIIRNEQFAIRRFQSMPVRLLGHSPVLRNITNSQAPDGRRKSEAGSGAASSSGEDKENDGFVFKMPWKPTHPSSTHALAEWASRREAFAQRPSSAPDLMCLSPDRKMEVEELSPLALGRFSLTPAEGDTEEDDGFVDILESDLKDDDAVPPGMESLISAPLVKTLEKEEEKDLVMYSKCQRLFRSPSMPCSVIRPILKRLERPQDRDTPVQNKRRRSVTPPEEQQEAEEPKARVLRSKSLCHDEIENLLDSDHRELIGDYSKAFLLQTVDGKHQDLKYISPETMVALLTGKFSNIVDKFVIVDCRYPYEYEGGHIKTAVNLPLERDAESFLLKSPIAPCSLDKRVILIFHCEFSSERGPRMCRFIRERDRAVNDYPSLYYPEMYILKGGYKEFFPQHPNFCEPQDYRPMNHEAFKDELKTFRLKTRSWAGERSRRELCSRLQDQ
Summary of the method: (§1)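 Intrinsic fluorescence of 1 µM recombinant CDC25B in 20 mM Tris·HCl pH 7.8, 0.5 mM TCEP, 0.5% (v/v) DMSO, recorded at 20°C with 280 nm excitation and 10 nm slits, without or with added NPA derivative. OMFP substrate omitted.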

[2] = target: T2, M-phase inducer phosphatase 3 (Homo sapiens, UniProt P30307); assay: Inhibition of N-terminal His6-tagged human CDC25C (280 to 454 residues) expressed in Escherichia coli BL21(DE3) cells using OMFP as substrate by double reciprocal Lineweaver-Burk plot analysis
T2 sequence (P30307 whole entry): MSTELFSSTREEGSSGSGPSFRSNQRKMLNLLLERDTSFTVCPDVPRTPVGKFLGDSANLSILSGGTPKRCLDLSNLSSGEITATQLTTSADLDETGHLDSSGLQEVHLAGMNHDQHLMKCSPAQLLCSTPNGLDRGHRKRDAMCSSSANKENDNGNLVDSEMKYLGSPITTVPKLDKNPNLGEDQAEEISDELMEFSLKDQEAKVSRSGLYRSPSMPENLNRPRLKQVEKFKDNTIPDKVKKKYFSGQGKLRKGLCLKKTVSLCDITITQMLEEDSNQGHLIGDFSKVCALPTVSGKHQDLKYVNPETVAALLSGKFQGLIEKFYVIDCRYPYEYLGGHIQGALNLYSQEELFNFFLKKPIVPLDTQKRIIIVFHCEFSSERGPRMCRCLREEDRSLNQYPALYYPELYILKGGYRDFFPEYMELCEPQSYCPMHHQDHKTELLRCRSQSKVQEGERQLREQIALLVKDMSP
Summary of the method: (§2)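 Recombinant CDC25 form (15–25 nM) in 20 mM Tris-HCl pH 7.8, 0.5 mM TCEP, 1% (v/v) DMSO, with or without inhibitor. Reaction started with 0.5–25 µM OMFP; O-methylfluorescein formation followed continuously at 30°C (ex 485/em 530 nm). Initial rates (AU/min) analysed in Lineweaver-Burk plots for Vmax, KM and mechanism; Ki averaged from at least three independent experiments, only roughly estimated for mixed inhibition.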

[3] = target: T3, M-phase inducer phosphatase 1 (Homo sapiens, UniProt P30304); assay: Inhibition of N-terminal His6-tagged human CDC25A (336 to 508 residues) expressed in Escherichia coli BL21(DE3) cells using OMFP as substrate by double reciprocal Lineweaver-Burk plot analysis; summary of the method: as §2
T3 sequence (P30304 whole entry): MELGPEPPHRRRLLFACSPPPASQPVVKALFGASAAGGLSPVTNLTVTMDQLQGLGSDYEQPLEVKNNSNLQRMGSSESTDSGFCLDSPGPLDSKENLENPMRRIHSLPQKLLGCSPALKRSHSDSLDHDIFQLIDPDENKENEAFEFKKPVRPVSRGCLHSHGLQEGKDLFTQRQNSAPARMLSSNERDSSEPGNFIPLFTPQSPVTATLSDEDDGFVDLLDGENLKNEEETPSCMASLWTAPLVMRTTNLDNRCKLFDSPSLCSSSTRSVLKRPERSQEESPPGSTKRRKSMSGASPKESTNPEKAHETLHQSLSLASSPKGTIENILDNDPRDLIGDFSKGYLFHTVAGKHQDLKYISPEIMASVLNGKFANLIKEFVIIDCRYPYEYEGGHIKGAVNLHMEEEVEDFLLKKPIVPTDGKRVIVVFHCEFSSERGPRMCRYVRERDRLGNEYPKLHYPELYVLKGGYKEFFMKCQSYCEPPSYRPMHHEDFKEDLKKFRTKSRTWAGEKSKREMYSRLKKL

[4] = target: T4, M-phase inducer phosphatase 2 (Homo sapiens, UniProt P30305); assay: Uncompetitive inhibition of N-terminal His6-tagged human CDC25B (377 to 550 residues) expressed in Escherichia coli BL21(DE3) cells using OMFP as substrate by double reciprocal Lineweaver-Burk plot analysis; summary of the method: as §2
T4 sequence (P30305 whole entry): T1 sequence (whole entry)

[5] = target: T1, M-phase inducer phosphatase 2 (Homo sapiens); assay: Inhibition of N-terminal His6-tagged human CDC25B (377 to 550 residues) expressed in Escherichia coli BL21(DE3) cells assessed as reduction in Vmax using OMFP as substrate by double reciprocal Lineweaver-Burk plot analysis; summary of the method: as §2
A2058 = assay: Cytotoxicity against human A2058 cells at 50 uM after 48 hrs by MTT assay; format: functional, cell-based
Summary of the method: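 Cells seeded at 4×10^4/well, treated 24 h after plating with inhibitor or 0.5% (v/v) DMSO vehicle for 24, 48 or 72 h. MTT added, 3 h at 37°C under 5% CO2, formazan solubilised, absorbance at 570 nm. Viability in arbitrary units, mean ± SE of at least three independent experiments versus control. Cells grown in DMEM/10% FBS at 37°C, 5% CO2; BJ-5ta cultured in 4:1 DMEM/Medium 199 with hygromycin B.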

[6] = target: T4, M-phase inducer phosphatase 2; assay: Non-competitive inhibition of N-terminal His6-tagged human CDC25B (377 to 550 residues) expressed in Escherichia coli BL21(DE3) cells using OMFP as substrate by double reciprocal Lineweaver-Burk plot analysis; summary of the method: as §2
[7] = target: T4, M-phase inducer phosphatase 2; assay: Mixed inhibition of N-terminal His6-tagged human CDC25B (377 to 550 residues) expressed in Escherichia coli BL21(DE3) cells using OMFP as substrate by double reciprocal Lineweaver-Burk plot analysis; summary of the method: as §2
[8] = target: T1, M-phase inducer phosphatase 2 (Homo sapiens); assay: Inhibition of N-terminal His6-tagged human CDC25B (377 to 550 residues) expressed in Escherichia coli BL21(DE3) cells at 1.5 uM by spectrofluorimetric analysis; summary of the method: as §1
[9] = target: T1, M-phase inducer phosphatase 2 (Homo sapiens); assay: Inhibition of N-terminal His6-tagged human CDC25B (377 to 550 residues) expressed in Escherichia coli BL21(DE3) cells at 3 uM by spectrofluorimetric analysis; summary of the method: as §1

SMILES | inhibition [5] | pKi [6] | also measured
CCOC(=O)c1ccccc1Nc1cccc2ccccc12 | Active | – | inhibition [1]: inactive; pKi [2]: 6.40; pKi [3]: 6.22; pKi [4]: 5.55
CCOC(=O)c1cccc(Nc2cccc3ccccc23)c1 | Active | – | Activity (A2058): Active; pKi [4]: 5.14
O=C(O)c1cccc(Nc2cc(O)cc3ccccc23)c1 | Active | 5.24 | –
COc1cc(Nc2cccc(C(=O)O)c2)c2ccccc2c1 | Active | – | pKi [4]: 4.26
c1ccc(Nc2cccc3ccccc23)cc1 | Active | – | pKi [7]: 4.49
O=C(O)c1ccccc1Nc1cccc2ccccc12 | Active | – | pKi [4]: 4.66
O=C(O)c1cccc(Nc2cccc3ccccc23)c1 | Active | – | pKi [7]: 4.52
Nc1cccc2c(Nc3cccc(C(=O)O)c3)cccc12 [listing 1 of 3 here] | Active | – | inhibition [8]: Active
O=C(O)c1ccccc1Nc1cccc2c(O)cccc12 | Active | 4.87 | –
CCOC(=O)c1ccccc1Nc1ccc(OC)c2ccccc12 | Active | 5.16 | –
COc1ccc(C(=O)c2ccccc2C(=O)O)c2ccccc12 | Active | 5.15 | –
CCOC(=O)c1cccc(Nc2cccc3c(O)cccc23)c1 | Active | 5.31 | –
COc1ccc(Nc2ccccc2C(=O)O)c2ccccc12 | Active | – | pKi [4]: 5.21
O=C(O)c1ccccc1Nc1ccc(O)c2ccccc12 | Active | 5.57 | –
COc1cc(C(=O)c2ccccc2C(=O)O)c2ccccc2c1 | Active | – | pKi [7]: 4.44
CCOC(=O)c1ccccc1Nc1cccc2c(O)cccc12 | Active | 5.13 | –

SMILES | inhibition [5] | pKi [6] | also measured
O=C(O)c1ccccc1Nc1cc(O)cc2ccccc12 | Active | 5.29 | –
COc1ccc(Nc2cccc(C(=O)O)c2)c2ccccc12 | Active | – | pKi [4]: 4.35
CCOC(=O)c1cccc(Nc2cccc3c(N)cccc23)c1 | Active | 4.44 | –
CCOC(=O)c1ccccc1Nc1cccc2c(N)cccc12 | Active | 5.00 | –
Nc1cccc2c(Nc3cccc(C(=O)O)c3)cccc12 [listing 2 of 3 here] | – | – | pKi [2]: 5.40; pKi [3]: 6.22
Nc1cccc2c(Nc3cccc(C(=O)O)c3)cccc12 [listing 3 of 3 here] | – | 6.10 | –
Nc1cccc2c(Nc3ccccc3C(=O)O)cccc12 | Active | 5.19 | –
Nc1ccc(Nc2cccc(C(=O)O)c2)c2ccccc12 | Active | 5.85 | inhibition [9]: Active
CCOC(=O)c1cccc(Nc2ccc(OC)c3ccccc23)c1 | Active | 4.92 | –
O=C(O)c1ccccc1C(=O)c1cccc2ccccc12 | Active | – | pKi [7]: 4.16
O=C(O)c1cccc(Nc2cccc3c(O)cccc23)c1 | Active | 5.54 | –
COc1cc(Nc2ccccc2C(=O)O)c2ccccc2c1 | Active | 4.77 | –
O=C(O)c1cccc(Nc2ccc(O)c3ccccc23)c1 | Active | – | pKi [4]: 5.19
O=C(O)c1ccccc1C(=O)c1cc(O)cc2ccccc12 | Active | 4.47 | –
CCOC(=O)c1ccccc1Nc1cc(OC)cc2ccccc12 | Active | – | pKi [4]: 4.90
CCOC(=O)c1ccccc1C(=O)c1cccc2ccccc12 | Active | – | pKi [7]: 4.27
